According to ChEMBL document CHEMBL4808182, “Discovery of the Soluble Guanylate Cyclase Activator Runcaciguat (BAY 1101042)” (J Med Chem, 2021):
Active and inactive are the calls of the source. No cut-off for these calls is given here.

Assays:
[1] = biological target: T1, Guanylate cyclase soluble subunit alpha-1 (Rattus norvegicus) (UniProt P19686); experiment: Activation of recombinant rat sGC alpha1 subunit expressed in CHO cells assessed as induction of [32P-cGMP] formation by measuring efficacy using alpha-[32P-GTP] as substrate measured after 6 mins by luminescence assay relative to control; assay type: cell-based; conditions: filed as activator
T1 sequence (whole entry): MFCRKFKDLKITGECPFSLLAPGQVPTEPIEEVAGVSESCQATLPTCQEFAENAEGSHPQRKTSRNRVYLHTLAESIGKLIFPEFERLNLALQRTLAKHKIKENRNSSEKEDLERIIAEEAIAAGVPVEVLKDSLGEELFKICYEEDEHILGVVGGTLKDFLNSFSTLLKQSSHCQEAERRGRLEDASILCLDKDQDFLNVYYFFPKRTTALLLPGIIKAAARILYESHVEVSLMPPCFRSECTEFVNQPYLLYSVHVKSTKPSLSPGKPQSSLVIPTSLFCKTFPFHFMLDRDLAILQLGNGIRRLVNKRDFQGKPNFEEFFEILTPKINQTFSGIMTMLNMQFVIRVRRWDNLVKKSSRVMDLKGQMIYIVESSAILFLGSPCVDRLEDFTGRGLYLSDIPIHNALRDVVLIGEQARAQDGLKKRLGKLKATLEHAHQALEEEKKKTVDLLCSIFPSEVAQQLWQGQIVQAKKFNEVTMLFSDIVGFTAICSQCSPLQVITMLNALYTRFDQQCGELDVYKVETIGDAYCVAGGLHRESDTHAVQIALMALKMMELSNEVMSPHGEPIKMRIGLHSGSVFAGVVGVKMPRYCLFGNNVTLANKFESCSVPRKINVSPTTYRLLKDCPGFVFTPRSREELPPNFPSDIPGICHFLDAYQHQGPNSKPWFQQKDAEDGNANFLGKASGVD

[2] = Activation of recombinant rat sGC expressed in CHO cells pretreated with ODQ for 3 hrs followed by compound treatment by luminescence assay; assay type: cell-based
CHO = experiment: Activation of recombinant rat sGC expressed in CHO cells in presence of NO-donor S-nitroso N-acetyL-penicillamine by luminescence assay; assay type: cell-based; conditions: filed as activator
Outline: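 Rat sGC-overexpressing CHO reporter cells were treated with test compound combined with NO donor SNAP, and the luminescence signal was read.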

[3] = Half life in Wistar rat at 0.3 mg/kg, iv measured up to 24 hrs by LC-MS analysis; assay type: ADME, organism-based; conditions: in vivo
[4] = Volume of distribution at steady state in Beagle dog at 0.3 mg/kg, iv measured up to 24 hrs by LC-MS analysis; assay type: ADME, organism-based, Canis lupus familiaris; conditions: in vivo, read-out: Vdss
[5] = Half life in Beagle dog at 0.3 mg/kg, iv measured up to 24 hrs by LC-MS analysis; assay type: ADME, organism-based, Canis lupus familiaris; conditions: in vivo
[6] = Oral bioavailability in Beagle dog at 0.1 mg/kg measured up to 24 hrs by LC-MS analysis; assay type: ADME, organism-based, Canis lupus familiaris; conditions: in vivo
[7] = Half life in cynomolgus monkey at 0.1 mg/kg, iv measured up to 24 hrs by LC-MS analysis; assay type: ADME, organism-based, Macaca fascicularis; conditions: in vivo
[8] = Oral bioavailability in cynomolgus monkey at 0.1 mg/kg measured up to 24 hrs by LC-MS analysis; assay type: ADME, organism-based, Macaca fascicularis; conditions: in vivo
[9] = biological target: T1, Guanylate cyclase soluble subunit alpha-1 (Rattus norvegicus); experiment: Activation of recombinant rat sGC alpha1 subunit expressed in CHO cells assessed as induction of [32P-cGMP] formation at 0.01 to 100 uM using alpha-[32P-GTP] as substrate measured after 6 mins in presence of NO by luminescence assay; conditions: filed as activator, dose 0.01-100 µM
Aorta = experiment: Vasorelaxant activity in Chinchilla rabbit aortic ring assessed as inhibition of phenylephrine-induced contractions; assay type: functional, tissue-based; conditions: Oryctolagus cuniculus
Rattus norvegicus [10] = organism: Rattus norvegicus; experiment: Effect on left ventricular diastolic pressure in Wistar rat; assay type: functional
Outline: (§1)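 Rat hearts in Langendorff perfusion were exposed to 10 nM–10 μM. Coronary perfusion pressure, heart rate, LVDP and +dp/dt were recorded.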

Rattus norvegicus [11] = organism: Rattus norvegicus; experiment: Effect on contractility in Wistar rat; assay type: functional; outline: as §1
Rattus norvegicus [12] = experiment: Effect on blood pressure in spontaneous hypertensive Wistar rat at 0.1 mg/kg, po by radiotelemetry; assay type: functional, organism-based
Outline: (§2)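 Spontaneously hypertensive rats were given single oral doses of 0.1–3.0 mg/kg. Mean arterial pressure and heart rate were monitored for at least 24 h post dose, as % change.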

Rattus norvegicus [13] = experiment: Reduction in blood pressure in spontaneous hypertensive Wistar rat at 0.3 to 3 mg/kg, po by radiotelemetry relative to control; assay type: functional; set-up: scale not given: the % may be the effect or the level left; conditions: dose 0.3-3 mg/kg
Rattus norvegicus [14] = experiment: Increase in heart rate in spontaneous hypertensive Wistar rat at 0.1 to 3 mg/kg, po by radiotelemetry relative to control; assay type: functional; conditions: dose 0.1-3 mg/kg; outline: as §2
Rattus norvegicus [15] = experiment: In vivo activation of sGC in po dosed renin-transgenic rat carrying [RenTG(mRRen2)27] gene assessed as decrease in mortality pretreated with NO-synthase inhibitor L-NAME followed by compound administration twice daily for 21 days and measured on day 1, 8 and 15; assay type: functional, organism-based; conditions: dose 1-10 mg/kg, time 21.0 day
Outline: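 L-NAME-treated renin transgenic rats were dosed at 1, 3 or 10 mg/kg BID, with placebo controls (n = 24 placebo, 18 per dose). Mortality was recorded.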

[16] = Induction of CYP3A4 in human hepatocytes using phenacetin as substrate incubated for 60 mins by LC-MS/MS analysis; conditions: 1 h

C[C@H]([C@H](C(=O)Nc1cc([C@@H](CC(=O)O)C2CC2)ccc1Cl)c1ccc(Cl)cc1)C(F)(F)F [RUNCACIGUAT]
Efficacy [1]: 58% | EC50 [2]: 2.1 nM | Activity (CHO): Active | half-life [3]: 7.5 h | Vd [4]: 2.8 L/kg | half-life [5]: 4.3 h | bioavailability [6]: 48% | half-life [7]: 10 h | bioavailability [8]: 81% | Activity [9]: Active | IC50 (Aorta): 39 nM | Activity (Rattus norvegicus [10]): inactive | Activity (Rattus norvegicus [11]): inactive | Activity (Rattus norvegicus [12]): inactive | Activity (Rattus norvegicus [13]): 5% | Activity (Rattus norvegicus [14]): <=20% | Activity (Rattus norvegicus [15]): Dose-Dependent Effect | Activity [16]: 256 nM
